A value given as a limit tells only on which side of the number the result lay.

One experiment has as its system P. falciparum 3D7 strain. Kind of experiment: P. falciparum 3D7 growth inhibition. In kind it is cell-based. The following applies: Plasmodium falciparum, 3D7, read-out: EC50 growth 3D7.
The test system of another experiment is P. falciparum Dd2 strain. Kind of experiment: P. falciparum Dd2 growth inhibition. In kind it is cell-based. To be noted: Plasmodium falciparum, DD2, read-out: EC50 growth Dd2.
Experiment [1] concerns Dd2-scDHOD parasite strain. Put plainly: Transgenic Dd2-scDHOD growth inhibition. The experiment is classed as cell-based. The following applies: Plasmodium falciparum, DD2, read-out: EC50 growth Dd2-scDHOD.
The next experiment addresses pfNDH2 (Plasmodium falciparum, UniProt Q8I302). Kind of experiment: pfNDH2 enzyme activity assay. The experiment is classed as biochemical.
A further experiment has as its target T1, pfDHOD (Plasmodium falciparum, UniProt Q08210).
T1 sequence (Q08210 24-569): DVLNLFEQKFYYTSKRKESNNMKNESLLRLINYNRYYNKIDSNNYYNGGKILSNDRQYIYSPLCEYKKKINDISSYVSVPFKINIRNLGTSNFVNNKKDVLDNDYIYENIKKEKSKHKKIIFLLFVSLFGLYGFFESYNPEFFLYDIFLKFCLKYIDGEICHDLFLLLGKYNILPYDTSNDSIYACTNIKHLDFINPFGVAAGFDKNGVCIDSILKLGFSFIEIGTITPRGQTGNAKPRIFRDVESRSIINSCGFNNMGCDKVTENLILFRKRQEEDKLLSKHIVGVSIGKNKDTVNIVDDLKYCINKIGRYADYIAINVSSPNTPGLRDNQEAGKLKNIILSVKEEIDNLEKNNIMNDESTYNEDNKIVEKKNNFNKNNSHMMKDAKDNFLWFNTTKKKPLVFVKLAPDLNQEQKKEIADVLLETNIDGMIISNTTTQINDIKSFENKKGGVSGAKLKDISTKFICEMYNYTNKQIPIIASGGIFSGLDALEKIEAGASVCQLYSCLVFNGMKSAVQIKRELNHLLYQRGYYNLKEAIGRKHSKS
Put plainly: pfDHOD chromogen. In kind it is biochemical. A digest of the protocol:
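DCIP reduction assay in 384-well format. Test compound in serial dilution; reaction started by adding pfDHOD and run for 10 min at 25 °C. Read-out A600.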

The target of the next experiment is hsCYT bc1 (Homo sapiens, UniProt P00156). Put plainly: Cytochrome c reductase activity, human. The experiment is classed as biochemical. A digest of the protocol:
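Mitochondria from HEK293 cells pelleted at 400 g for 10 min, disrupted by N2 cavitation, then debris spin, 10,000 g pellet and 1–2 M sucrose gradient. Mitochondria (40 ug/ml) in 250 mM sucrose, 50 mM KH2PO4, 0.2 mM EDTA, 1 mM NaN3, 2.5 mM KCN with 50 uM cytochrome c. Started with 25 uM decylubiquinol; cytochrome c reduction read at 550 nm over the first 60 s.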

Another experiment concerns liver stage P. berghei. Put plainly: P. berghei liver stage assay in HepG2 cells. The experiment is classed as cell-based. To be noted: Plasmodium berghei, HepG2, 45 h, read-out: IC50 liver stage P. berghei. Summed up: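 Luciferase-expressing P. berghei ANKA sporozoites (4,000, from mosquito salivary glands) infect 12,000 HepG2 cells with or without test compound; final DMSO 0.3%. Parasite growth is read by luciferase luminescence 45 h post-infection. Results are mean ± SD, and experiments were repeated 2-3 times.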

What is called EC50 is the concentration giving half of the maximal effect. The IC50 is the concentration at which inhibition is half-maximal. With `O=C1C(O)=C([C@H]2CC[C@H](c3ccc(Cl)cc3)CC2)C(=O)c2ccccc21` [atovaquone], the EC50 in the experiment on P. falciparum 3D7 strain is 1 nM; in the experiment on P. falciparum Dd2 strain, 1 nM; in experiment [1], over 5000 nM. For the same compound, the IC50 is over 20000 nM at pfNDH2, over 20000 nM against pfDHOD, 350 ± 12 nM against hsCYT bc1 and 0.3 nM in the experiment on liver stage P. berghei.

(Values after PMC3474356 (Chemistry & biology, 2011).)
